We go through eleven compounds from PMC11583631 (RSC Advances, 2024).

Assay [1] concerns bacterial tyrosinase enzyme. The experiment in a line: in vitro bacterial tyrosinase inhibition assay. In kind it is biochemical. Conditions: L-tyrosine substrate; for Percentage inhibition: 37 °C, absorbance 475 nm; for IC50: by extrapolation of the graph.
A further assay concerns tyrosinase enzyme. The experiment in a line: kinetic studies. Conditions: Lineweaver–Burk and Dixon plots, tyrosine 0.1–1 mM. In kind it is biochemical, bacterial. The gist of the method: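 Isolated bacterial tyrosinase; pre-incubation and measurement timing as in the main inhibition assay. Lineweaver–Burk: 1/V vs 1/[S]. Ki (EI) and Ki′ (ESI) from secondary plots of slope and intercept vs inhibitor concentration. Dixon plot (1/V vs inhibitor concentration) confirmed inhibition type.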

Assay [2] has as its target bacterial tyrosinase enzyme. The settings on record: standard inhibitors; ref [50]; cited from earlier work.

Like-named read-outs stand apart in the source and are kept apart here.

Compound `CCCCc1ccc(NC(=O)CSc2nnc(-c3cc4c(ccc5ccccc54)o3)n2-c2ccccc2)cc1` [20a, N-(4-butylphenyl)-2-((5-(naphtho[2,1-b]furan-2-yl)-4-phenyl-4H-1,2,4-triazol-3-yl)thio)acetamide] registered a Percentage inhibition in assay [1] of 22.84 ± 0.05.

As for `Cc1ccc(C)c(NC(=O)CSc2nnc(-c3cc4c(ccc5ccccc54)o3)n2-c2ccccc2)c1` [20b, N-(2,5-dimethylphenyl)-2-((5-(naphtho[2,1-b]furan-2-yl)-4-phenyl-4H-1,2,4-triazol-3-yl)thio)acetamide], the Percentage inhibition in assay [1] is on record as 31.40 ± 0.25. In the case of `CCNC(=O)CSc1nnc(-c2cc3c(ccc4ccccc43)o2)n1-c1ccccc1` [20c, N-ethyl-2-((5-(naphtho[2,1-b]furan-2-yl)-4-phenyl-4H-1,2,4-triazol-3-yl)thio)acetamide], in assay [1], the Percentage inhibition stood at 22.62 ± 0.30. Still for that read-out and setting: in the case of `COc1ccc(OC)c(NC(=O)CSc2nnc(-c3cc4c(ccc5ccccc54)o3)n2-c2ccccc2)c1` [20d, N-(2,5-dimethoxyphenyl)-2-((5-(naphtho[2,1-b]furan-2-yl)-4-phenyl-4H-1,2,4-triazol-3-yl)thio)acetamide] it was 22.77 ± 0.17. The term IC50 denotes the concentration that gives 50% inhibition. For `O=C(CSc1nnc(-c2cc3c(ccc4ccccc43)o2)n1-c1ccccc1)Nc1ccccc1Cl` [20f, N-(2-chlorophenyl)-2-((5-(naphtho[2,1-b]furan-2-yl)-4-phenyl-4H-1,2,4-triazol-3-yl)thio)acetamide], in assay [1], the Percentage inhibition is given as 32.34 ± 0.07 and the IC50 is 0.51 ± 0.12 µM. Also, the type of inhibition entry in the assay with tyrosinase enzyme is “non-competitively”. On to `COc1ccccc1NC(=O)CSc1nnc(-c2cc3c(ccc4ccccc43)o2)n1-c1ccccc1` [20g, N-(2-methoxyphenyl)-2-((5-(naphtho[2,1-b]furan-2-yl)-4-phenyl-4H-1,2,4-triazol-3-yl)thio)acetamide], for which, in assay [1], the Percentage inhibition is recorded as 5.40 ± 0.05 and the IC50 is 12.9 ± 0.15 µM. `O=C(CSc1nnc(-c2cc3c(ccc4ccccc43)o2)n1-c1ccccc1)Nc1ccc(F)cc1` [20h, N-(4-fluorophenyl)-2-((5-(naphtho[2,1-b]furan-2-yl)-4-phenyl-4H-1,2,4-triazol-3-yl)thio)acetamide]: in assay [1], the Percentage inhibition was found to be 13.92 ± 0.11 and the IC50 was 9.36 ± 0.06 µM. With `O=C(CSc1nnc(-c2cc3c(ccc4ccccc43)o2)n1-c1ccccc1)N1CCOCC1` [20i, 1-Morpholino-2-((5-(naphtho[2,1-b]furan-2-yl)-4-phenyl-4H-1,2,4-triazol-3-yl)thio)ethanone], in assay [1], the Percentage inhibition came out at 30.55 ± 0.1 and the 50% inhibitory concentration (IC50) is 1.99 ± 0.07 µM. The matching figures for `CCN(CC)C(=O)CSc1nnc(-c2cc3c(ccc4ccccc43)o2)n1-c1ccccc1` [20j, N,N-diethyl-2-((5-(naphtho[2,1-b]furan-2-yl)-4-phenyl-4H-1,2,4-triazol-3-yl)thio)acetamide]: 2.61 ± 0.50 and 23.03 ± 0.18 µM.

For `O=C1O[C@H]([C@@H](O)CO)C(O)=C1O` [Ascorbic acid, reference compound], the IC50 in assay [2] was 11.5 ± 1 µM. In assay [1], this compound displayed a Percentage inhibition of 58.66 ± 1.00.

In the case of `O=c1cc(CO)occ1O` [Kojic acid, reference compound], the IC50 in assay [2] is 30.3 ± 0.75 µM. The same compound came in with a Percentage inhibition in assay [1] of 6.80 ± 0.58.
